T1: human ALDH1A2 (Homo sapiens, UniProt O94788)
T1 sequence (O94788 27-518): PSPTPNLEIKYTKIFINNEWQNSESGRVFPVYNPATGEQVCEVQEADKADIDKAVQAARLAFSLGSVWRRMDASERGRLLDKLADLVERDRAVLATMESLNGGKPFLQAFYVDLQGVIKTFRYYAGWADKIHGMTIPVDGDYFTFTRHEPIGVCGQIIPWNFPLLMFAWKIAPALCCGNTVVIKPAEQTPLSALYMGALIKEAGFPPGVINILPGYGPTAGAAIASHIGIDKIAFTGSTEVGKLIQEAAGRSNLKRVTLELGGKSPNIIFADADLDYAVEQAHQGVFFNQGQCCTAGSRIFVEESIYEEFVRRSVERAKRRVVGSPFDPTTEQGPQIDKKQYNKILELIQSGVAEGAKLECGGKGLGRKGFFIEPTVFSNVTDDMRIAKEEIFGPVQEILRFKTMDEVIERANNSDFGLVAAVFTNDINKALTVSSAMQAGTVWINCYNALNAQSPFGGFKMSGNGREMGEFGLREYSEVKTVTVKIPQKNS


Legend:
human ALDH1A2 = biological target: T1, human ALDH1A2; experiment: Differential scanning fluorimetry; type: binding; conditions: for DSF ΔTm (°C); (−) NAD: 200 μM compound, 4 μM ALDH1A2, absence of NAD, single experiment in quadruplicate
How it was run: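 Truncated human ALDH1A2 (residues 27–518) expressed in E. coli BL21Star (DE3), His-tag removed by PreScission protease, purified as a tetramer. Fluorescence read at 620 nm (ROX channel) during thermal melt, in quadruplicate. ΔTm taken against unliganded enzyme with 2% DMSO.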

crystal structure = biological target: the molecule itself; experiment: crystal structure

Row | Molecule | DSF ΔTm (°C); (−) NAD (human ALDH1A2) [°C] | also measured
1 | CS(=O)(=O)c1ccc(-c2nn(-c3ccc(C#N)cc3)cc2C(=O)Nc2cccc(F)c2)cc1 [CM121] | 5.4 ± 0.15 | 
2 | NC(=O)c1ccc[n+]([C@@H]2O[C@H](COP(=O)([O-])OP(=O)(O)OC[C@H]3O[C@@H](n4cnc5c(N)ncnc54)[C@H](O)[C@@H]3O)[C@@H](O)[C@H]2O)c1 [NAD] |  | DSF ΔTm (°C); (+) NAD (human ALDH1A2; 1 mM NAD+ alone, no inhibitor): 2.6 ± 0.04 °C
3 | O=C(NCCCCCCCCNC(=O)C(Cl)Cl)C(Cl)Cl [WIN18,446, reference compound] | 7.6 ± 0.17 | 
4 | human ALDH1A2 (residues 27-518) (enzyme, UniProt O94788 27-518, looked up) PSPTPNLEIKYTKIFINNEWQNSESGRVFPVYNPATGEQVCEVQEADKADIDKAVQAARLAFSLGSVWRRMDASERGRLLDKLADLVERDRAVLATMESLNGGKPFLQAFYVDLQGVIKTFRYYAGWADKIHGMTIPVDGDYFTFTRHEPIGVCGQIIPWNFPLLMFAWKIAPALCCGNTVVIKPAEQTPLSALYMGALIKEAGFPPGVINILPGYGPTAGAAIASHIGIDKIAFTGSTEVGKLIQEAAGRSNLKRVTLELGGKSPNIIFADADLDYAVEQAHQGVFFNQGQCCTAGSRIFVEESIYEEFVRRSVERAKRRVVGSPFDPTTEQGPQIDKKQYNKILELIQSGVAEGAKLECGGKGLGRKGFFIEPTVFSNVTDDMRIAKEEIFGPVQEILRFKTMDEVIERANNSDFGLVAAVFTNDINKALTVSSAMQAGTVWINCYNALNAQSPFGGFKMSGNGREMGEFGLREYSEVKTVTVKIPQKNS |  | stoichiometry N (crystal structure): 4

— article PMC6089219 (ACS chemical biology, 2018)
